Here are results for three molecules from ChEMBL document CHEMBL4130623, “Discovery of Highly Potent Pinanamine-Based Inhibitors against Amantadine- and Oseltamivir-Resistant Influenza A Viruses” (J Med Chem, 2018).

The EC50 is the concentration that produces a half-maximal response.

Active and inactive are the calls of the source. The rule behind the calls is not given here.

Assay [1] concerns Influenza A virus (A/Puerto Rico/8/1934(H1N1)). The assay is described as follows: Antiviral activity against Influenza A virus (A/PR/8/34 (H1N1)(NA-H274Y)) infected in MDCK cells assessed as reduction in virus-induced cytopathic effect after 48 hrs by microscopic analysis. The format is functional, organism-based. The method, boiled down:
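MDCK monolayers (5×10^4 cells/well, grown 24 h) were rinsed twice, infected with 100 TCID50 virus for 2 h at 37 °C in 5% CO2, and the inoculum was removed. Two-fold serial compound dilutions in DMEM with 1.5 µg/mL trypsin were added and incubated 48 h at 34 °C. CPE percentage was scored by microscope and EC50 fitted by non-linear regression.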
A general note: Protection from cytopathic effect is a common read-out in antiviral testing.

Assay [2] relates to Matrix protein 2 (Influenza A virus (A/Udorn/307/1972(H3N2))), P0DOF8 [S31N]. The experiment in a line: Inhibition of Influenza A virus AM2 S31N mutant expressed in Xenopus laevis frog oocytes assessed as maximum reduction in channel current at 100 uM at pH 5.5 after 2 mins by TEVC assay. The assay is classed as cell-based. The method, boiled down: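 Xenopus laevis oocytes were microinjected with RNA expressing A/M2 S31N. Compound was applied for 2 min at pH 5.5 and the percentage inhibition of M2 current was recorded by two-electrode voltage clamp. Each measurement was repeated twice with different cells.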

As to `CCOC(=O)C1=C[C@@H](OC(CC)CC)[C@H](NC(C)=O)[C@@H](N)C1` [OSELTAMIVIR], the EC50 in assay [1] was greater than 10 µM. Still for that read-out and setting: as for `NC12CC3CC(CC(C3)C1)C2` [AMANTADINE], the figure is greater than 100 µM. As to `C[C@@H]1C2CC(C[C@H]1NCc1sccc1C1CC1)C2(C)C` (single isomer, unassigned), the inhibition entry in assay [2] was “inactive”. In assay [1], the EC50 came to 6.85 µM.
